Hits are enriched below; roughly 2.7% of the tested compounds scored in any of these assays.
OX1R antag-1 – antagonists of human orexin 1 receptor (OX1R); OX1R-expressing cells, FRET antagonist read-out; inhibition, % at 6.6 µM; actives 1.8% (n = 330,000); AID 485270, 2010; in the data active = inhibition mostly above about 38%, no sharp cut-off; inactive = mostly below about 40%;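 also: 0% = agonist challenge alone and 100% = reference antagonist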
OX1R antag-2 – OX1R (HCRTR1) antagonists, primary screen, fluorescence, CHO/OX1R cells, Fluo-8 calcium, orexin A; Orexin/Hypocretin receptor type 1 (Homo sapiens), O43613; Fluo-8 calcium fluorescence; actives 0.43% (n = 330,000); AID 434989, 2010; inhibition, % at 5 µM;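 active = inhibition above its plate's threshold, mean inhibition of all tested compounds on the plate plus 3 SD, cut at about 37% in these data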;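 also: 0% = orexin A challenge wells and 100% = SB-334867-A antagonist wells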
CHO parental Ca – ATP-evoked calcium signal inhibitors, parental CHO, primary screen, counter-screen for OX1R antagonist project, cell-based, fluorescence, Fluo-8 calcium dye. actives 0.63% (n = 330,000). inhibition, % at 5.6 µM. parental CHO-K1, ATP-induced calcium, Fluo-8 fluorescence. AID 463079, 2010;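 active = inhibition above that plate's mean sample inhibition plus 3 SD, cut at about 26% in these data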;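 also: 0% = ATP-challenged DMSO wells and 100% = DMSO wells without ATP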
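Measured by: calcium-sensitive Fluo-8 fluorescence / Test system: CHO parental line / Controls: ATP-challenged DMSO wells low, unchallenged DMSO wells high / Measure: % inhibition / Compound: single nominal dose of 5.6 µM per compound / Replicates: single well per compound, no replicates / Reagent: ATP as calcium-mobilizing challenge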
OXTR ag – human OXTR agonists, primary screen, fluorescence, CHO-OTR cells, Fluo-8 calcium; actives 0.32% (n = 320,000); Oxytocin receptor (Homo sapiens), P30559; activation, % at 3 µM; Fluo-8 calcium fluorescence; normalized: DMSO 0%, oxytocin 100%;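 active = activation above the mean of all tested compounds plus 3 SD, cutoff set per screening run, cut at about 20% in these data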;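 also: peak over basal fluorescence ratio from a 100 s FLIPR kinetic read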
V1aR counter – agonists of human V1a receptor, primary screen, counter-screen for OXTR agonist project, fluorescence, CHO-V1R cells. Vasopressin V1a receptor (Homo sapiens), P37288. Fluo-8 calcium fluorescence, agonist mode; 0% DMSO, 100% 3 nM vasopressin. activation, % at 3 µM. actives 0.25% (n = 320,000). AID 2797, 2010;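 active = activation above the mean activation of all tested compounds plus 3 SD, per screening run, cut at about 20% in these data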;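 also: signal is peak over basal fluorescence ratio across a 100 second FLIPR read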
Target sequence (P37288 whole entry, looked up): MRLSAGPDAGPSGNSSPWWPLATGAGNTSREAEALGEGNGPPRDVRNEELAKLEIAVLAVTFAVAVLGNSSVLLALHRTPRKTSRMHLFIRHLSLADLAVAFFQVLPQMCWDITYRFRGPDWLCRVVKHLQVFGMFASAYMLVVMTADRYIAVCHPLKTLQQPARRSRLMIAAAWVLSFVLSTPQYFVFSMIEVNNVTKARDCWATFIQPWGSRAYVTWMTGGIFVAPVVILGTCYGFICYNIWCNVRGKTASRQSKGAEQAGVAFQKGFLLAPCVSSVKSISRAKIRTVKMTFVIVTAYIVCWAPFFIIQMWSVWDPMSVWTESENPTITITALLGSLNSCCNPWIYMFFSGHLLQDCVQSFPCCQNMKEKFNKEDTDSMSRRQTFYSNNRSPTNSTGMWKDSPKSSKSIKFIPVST
OXTR potentiator – human OXTR potentiators, primary screen, fluorescence, CHO-OTR cells, Fluo-8 calcium; Fluo-8 calcium fluorescence, potentiator mode; 0% = oxytocin EC15, 100% = EC100; activation, % at 3 µM; actives 0.061% (n = 320,000);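 active = activation above that plate's cutoff, the mean activation of tested compounds plus 3 SD, cut at about 6.6% in these data, passing the limit was not always enough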;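 also: 100% uses oxytocin at 75 nM as the full agonist control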
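Replication – single well per compound, singlicate · Assay system – CHO cell line stably expressing human OTR · Timing – 6 min pre-incubation, 100 s read · Measure – normalized max/min fluorescence ratio, % activation · Doses – 3.0 µM, one dose · Detection – Fluo-8 calcium dye fluorescence · Probe or stimulus – oxytocin near EC15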
An asterisk follows results filed as active.

For Cc1cc(-n2c(C)cc(C(=O)CSc3ncnc4ccccc34)c2C)no1 the results were OX1R antag-1 47*, OX1R antag-2 70*, CHO parental Ca 66*, OXTR ag 18, V1aR counter 9 and OXTR potentiator -21.
`Fc1ccc(NC(=S)N2CCN(c3cccc(C(F)(F)F)c3)CC2)cc1` gave OX1R antag-1 13, OX1R antag-2 1, CHO parental Ca 5, OXTR ag 7, V1aR counter 9 and OXTR potentiator -17.
`O=C(NN1c2ccccc2CCc2ccccc21)c1ccccc1Br` gave OX1R antag-1 66*, OX1R antag-2 13, CHO parental Ca 4, OXTR ag -2, V1aR counter -1 and OXTR potentiator -10.
`CCN1CCN(S(=O)(=O)c2c(C)[nH]c(C)c2C(=O)N2CCCCC2)CC1` gave OX1R antag-1 10, OX1R antag-2 -10, CHO parental Ca -8, OXTR ag 1, V1aR counter 0 and OXTR potentiator -10.
For Cc1cc(C(F)(F)F)c(C#N)c(SCC(=O)Nc2nc3ccccc3s2)n1 the results were OX1R antag-1 74*, OX1R antag-2 22, CHO parental Ca -11, OXTR ag 7, V1aR counter 12 and OXTR potentiator -2.
Screening O=C(/C=C/c1cccc(C(F)(F)F)c1)Nc1cccc(C(F)(F)F)c1 returned OX1R antag-1 36*, OX1R antag-2 31, CHO parental Ca -5, OXTR ag 3, V1aR counter 4 and OXTR potentiator -11.
For COc1cc([N+](=O)[O-])cc(/C=C2/SC(=S)N(Cc3ccccc3)C2=O)c1O the results were OX1R antag-1 11, OX1R antag-2 68*, CHO parental Ca 49*, OXTR ag 82*, V1aR counter 64* and OXTR potentiator -25.
`COC(=O)c1ccc(/C=N/n2c(C)nc3ccccc3c2=O)cc1` gave OX1R antag-1 10, OX1R antag-2 -30, CHO parental Ca -21, OXTR ag -1, V1aR counter -1 and OXTR potentiator -4.
COc1cc(-c2nc3cnccn3c2Nc2ccc(C(C)C)cc2)ccc1O was read as OX1R antag-1 -3, OX1R antag-2 -8, CHO parental Ca 37*, OXTR ag 2, V1aR counter 3 and OXTR potentiator -10.
`COc1cc(/C(C#N)=C/c2ccccc2)c([N+](=O)[O-])cc1OC` gave OX1R antag-1 63, OX1R antag-2 -12, CHO parental Ca -5, OXTR ag -1, V1aR counter 1 and OXTR potentiator -16.
O=C1c2cccc3cc([N+](=O)[O-])cc(c23)C(=O)N1c1ccccc1O was read as OX1R antag-1 43*, OX1R antag-2 -22, CHO parental Ca -9, OXTR ag 1, V1aR counter 0 and OXTR potentiator -7.
`Cc1cc(C)n2nc(SCC(=O)NC(=O)c3ccc(OC(F)F)cc3)nc2n1` gave OX1R antag-1 4, OX1R antag-2 -23, CHO parental Ca -14, OXTR ag 0, V1aR counter 0 and OXTR potentiator -2.
Screening O=C(Nc1ccccc1C(=O)N1CCOCC1)c1ccc(F)cc1 returned OX1R antag-1 18, OX1R antag-2 -14, CHO parental Ca 9, OXTR ag 1, V1aR counter 0 and OXTR potentiator -6.
For O=C(O)c1cc(-c2ccccc2Cl)n(-c2cccc(Cl)c2)n1 the results were OX1R antag-1 37*, OX1R antag-2 13, CHO parental Ca -8, OXTR ag 0, V1aR counter 1 and OXTR potentiator -9.
`Cc1ccc(NC(=O)CN(C)C(=O)c2cc(-c3cccs3)nn2-c2ccccc2)cc1` gave OX1R antag-1 4, OX1R antag-2 -14, CHO parental Ca -30, OXTR ag -1, V1aR counter 1 and OXTR potentiator -7.
O=C(COC(=O)c1ccc([N+](=O)[O-])o1)NCCc1ccccc1 was read as OX1R antag-1 32*, OX1R antag-2 6, CHO parental Ca -5, OXTR ag 1, V1aR counter 2 and OXTR potentiator 0.
Screening O=C(O)c1cccc(N2C(=O)c3cc([N+](=O)[O-])cc4cc([N+](=O)[O-])cc(c34)C2=O)c1 returned OX1R antag-1 96*, OX1R antag-2 1, CHO parental Ca -4, OXTR ag 1, V1aR counter -1 and OXTR potentiator 1.
`CCOC(=O)c1ccc(N2CCN(c3ccccc3F)CC2)c(NC(=O)Nc2ccccc2)c1` gave OX1R antag-1 9, OX1R antag-2 18, CHO parental Ca 39*, OXTR ag 0, V1aR counter 5 and OXTR potentiator -3.
For COc1cccc(CN2C(=O)CCC2(C)C(=O)NCCc2ccc(OC)c(OC)c2)c1 (centres undefined) the results were OX1R antag-1 1, OX1R antag-2 -27, CHO parental Ca -14, OXTR ag -1, V1aR counter 0 and OXTR potentiator -15.
`Cc1cc(C(=O)CSc2nnnn2-c2ccccc2)c(C)n1CC1CCCO1` (centres undefined) gave OX1R antag-1 18, OX1R antag-2 -15, CHO parental Ca -1, OXTR ag 1, V1aR counter 1 and OXTR potentiator -7.
`COc1cc(/C=C2\SC(=N)N(c3ccc4c(c3)OCO4)C2=O)cc(OC)c1O` gave OX1R antag-1 51*, OX1R antag-2 -9, CHO parental Ca -1, OXTR ag 6, V1aR counter 6 and OXTR potentiator -1.
For CC(C)Oc1ccc(Br)cc1C(=O)N/N=C/c1c[nH]c2ccccc12 the results were OX1R antag-1 40*, OX1R antag-2 -4, CHO parental Ca 1, OXTR ag 0, V1aR counter 2 and OXTR potentiator -11.
`COc1ccc(OC)c(N/C(C)=C/C(=O)c2ccncc2)c1` gave OX1R antag-1 16, OX1R antag-2 -40, CHO parental Ca -17, OXTR ag -2, V1aR counter -1 and OXTR potentiator -6.
Screening CNc1ccc(/C=C(\C#N)c2ccccn2)cc1[N+](=O)[O-] returned OX1R antag-1 41, OX1R antag-2 7, CHO parental Ca 14, OXTR ag 0, V1aR counter 0 and OXTR potentiator -4.
